Source: ChEMBL document CHEMBL1817593, “C5'-Alkyl Substitution Effects on Digitoxigenin α-l-Glycoside Cancer Cytotoxicity” (ACS Med Chem Lett, 2011)
pIC50: −log10 of the molar value. Active and inactive are the calls of the source. No cut-off for these calls is given here.

Key:
NCI-H460 [1] = assay: Induction of apoptosis in human NCI-H460 cells in serum free medium at 50 nM after 12 hrs by Hoechst 33342/propidium iodide staining based fluorescence microscopy; format: functional
In short: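 NCI-H460 cells exposed to a single 50 nM concentration for 12 h. Cells stained with Hoechst 33342 and propidium iodide. Blue cells with condensed or fragmented nuclei were scored as apoptotic and red, ruptured cells as necrotic. Result given as % apoptotic cell death; N = 6, one-way ANOVA.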

NCI-H460 [2] = assay: Cytotoxicity against human NCI-H460 cells assessed as cell death in serum free medium at 10 nM after 12 hrs by Hoechst 33342/propidium iodide staining based fluorescence microscopy; format: functional
In short: (§1)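 NCI-H460 human lung cancer cells exposed 12 h to 10 nM–10 μM drug, including a 50 nM single-concentration test. Nuclei were stained with Hoechst 33342 and necrotic cells with propidium iodide. Apoptotic cells were scored by condensed or fragmented blue nuclei and necrotic cells by red PI staining. Total cell death (apoptosis plus necrosis) was recorded; N = 6.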

NCI-H460 [3] = assay: Cytotoxicity against human NCI-H460 cells assessed as cell death in serum free medium at 25 nM after 12 hrs by Hoechst 33342/propidium iodide staining based fluorescence microscopy; format: functional; in short: as §1
NCI-H460 [4] = assay: Cytotoxicity against human NCI-H460 cells assessed as cell death in serum free medium at 50 nM after 12 hrs by Hoechst 33342/propidium iodide staining based fluorescence microscopy; format: functional; in short: as §1
NCI-H460 [5] = assay: Cytotoxicity against human NCI-H460 cells assessed as cell death in serum free medium at 75 nM after 12 hrs by Hoechst 33342/propidium iodide staining based fluorescence microscopy; format: functional; in short: as §1
NCI-H460 [6] = assay: Cytotoxicity against human NCI-H460 cells assessed as cell death in serum free medium at 100 nM after 12 hrs by Hoechst 33342/propidium iodide staining based fluorescence microscopy; format: functional; in short: as §1
NCI-H460 [7] = assay: Cytotoxicity against human NCI-H460 cells assessed as cell death in serum free medium at 250 nM after 12 hrs by Hoechst 33342/propidium iodide staining based fluorescence microscopy; format: functional; in short: as §1
NCI-H460 [8] = assay: Cytotoxicity against human NCI-H460 cells assessed as cell death in serum free medium at 500 nM after 12 hrs by Hoechst 33342/propidium iodide staining based fluorescence microscopy; format: functional; in short: as §1
NCI-H460 [9] = assay: Cytotoxicity against human NCI-H460 cells assessed as cell death in serum free medium at 1000 nM after 12 hrs by Hoechst 33342/propidium iodide staining based fluorescence microscopy; format: functional; in short: as §1
NCI-H460 [10] = assay: Cytotoxicity against human NCI-H460 cells assessed as cell death in serum free medium at 10000 nM after 12 hrs by Hoechst 33342/propidium iodide staining based fluorescence microscopy; format: functional; in short: as §1
NCI-H460 [11] = assay: Induction of apoptosis in human NCI-H460 cells in serum free medium after 12 hrs by Hoechst 33342/propidium iodide staining based fluorescence microscopy; format: functional, cell-based
In short: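 NCI-H460 cells treated for 12 h at 10 nM to 10 μM. Total cell death (apoptosis plus necrosis) scored by Hoechst 33342/propidium iodide staining, with N = 6 and two-way ANOVA. IC50 obtained by nonlinear regression. Table values are the mean of three independent experiments with duplicate determinations.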

NCI-H460 [12] = assay: Ratio of digitoxin IC50 to compound IC50 for human NCI-H460 cells after 12 hrs by Hoechst 33342/propidium iodide staining based fluorescence microscopy; format: functional
NCI-H460 [13] = assay: Cytotoxicity against human NCI-H460 cells assessed as cell viability at 1 nM after 48 hrs by MTT assay; format: functional; settings: NCI-H460, 48 h, read-out: Activity
In short: (§2)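 Viability of NCI-H460 cells was measured by MTT (mitochondrial enzymatic activity) after 48 h exposure, within a dose series spanning 1 nM–10 μM. N = 9, analysed by two-way ANOVA.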

NCI-H460 [14] = assay: Cytotoxicity against human NCI-H460 cells assessed as cell viability at 10 nM after 48 hrs by MTT assay; format: functional; settings: NCI-H460, 48 h, read-out: Activity; in short: as §2
NCI-H460 [15] = assay: Cytotoxicity against human NCI-H460 cells assessed as cell viability at 25 nM after 48 hrs by MTT assay; format: functional; settings: NCI-H460, 48 h, read-out: Activity; in short: as §2
NCI-H460 [16] = assay: Cytotoxicity against human NCI-H460 cells assessed as cell viability at 50 nM after 48 hrs by MTT assay; format: functional; settings: NCI-H460, 48 h, read-out: Activity; in short: as §2
NCI-H460 [17] = assay: Cytotoxicity against human NCI-H460 cells assessed as cell viability at 100 nM after 48 hrs by MTT assay; format: functional; settings: NCI-H460, 48 h, read-out: Activity; in short: as §2
NCI-H460 [18] = assay: Cytotoxicity against human NCI-H460 cells assessed as cell viability at 500 nM after 48 hrs by MTT assay; format: functional; settings: NCI-H460, 48 h, read-out: Activity; in short: as §2
NCI-H460 [19] = assay: Cytotoxicity against human NCI-H460 cells assessed as cell viability at 1000 nM after 48 hrs by MTT assay; format: functional; settings: NCI-H460, 48 h, read-out: Activity; in short: as §2
NCI-H460 [20] = assay: Cytotoxicity against human NCI-H460 cells assessed as cell viability after 48 hrs by MTT assay; format: functional; settings: NCI-H460, 48 h
In short: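 NCI-H460 cells were exposed to drug for 48 h, and viability was read by MTT as mitochondrial enzymatic activity. GI50 was derived from dose-response curves (1 nM–10 μM). Values are from three independent experiments with duplicate determinations, given with standard error of the mean.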

CCRF-CEM = assay: Cytotoxicity against human CCRF-CEM cells after 48 hrs by sulforhodamine B assay; format: functional
HL-60(TB) = assay: Cytotoxicity against human HL-60(TB) cells after 48 hrs by sulforhodamine B assay; format: functional; settings: HL-60, 48 h
K562 = assay: Cytotoxicity against human K562 cells after 48 hrs by sulforhodamine B assay; format: functional; settings: K562, 48 h
HCC 2998 = assay: Cytotoxicity against human HCC2998 cells after 48 hrs by sulforhodamine B assay; format: functional; settings: HCC 2998, 48 h
HCT-116 = assay: Cytotoxicity against human HCT116 cells after 48 hrs by sulforhodamine B assay; format: functional
SF-539 = assay: Cytotoxicity against human SF539 cells after 48 hrs by sulforhodamine B assay; format: functional; settings: SF-539, 48 h
U-251 = assay: Cytotoxicity against human U251 cells after 48 hrs by sulforhodamine B assay; format: functional; settings: U-251, 48 h
SK-MEL-2 = assay: Cytotoxicity against human SK-MEL-2 cells after 48 hrs by sulforhodamine B assay; format: functional
IGROV-1 = assay: Cytotoxicity against human IGROV1 cells after 48 hrs by sulforhodamine B assay; format: functional; settings: IGROV-1, 48 h
OVCAR-5 = assay: Cytotoxicity against human OVCAR5 cells after 48 hrs by sulforhodamine B assay; format: functional; settings: OVCAR-5, 48 h
OVCAR-8 = assay: Cytotoxicity against human OVCAR8 cells after 48 hrs by sulforhodamine B assay; format: functional; settings: OVCAR-8, 48 h
NCI/ADR-RES = assay: Cytotoxicity against human NCI/ADR-RES cells after 48 hrs by sulforhodamine B assay; format: functional
CAKI-1 = assay: Cytotoxicity against human Caki1 cells after 48 hrs by sulforhodamine B assay; format: functional; settings: CAKI-1, 48 h
RXF 393 = assay: Cytotoxicity against human RXF393 cells after 48 hrs by sulforhodamine B assay; format: functional; settings: RXF 393, 48 h
BT-549 = assay: Cytotoxicity against human BT549 cells after 48 hrs by sulforhodamine B assay; format: functional; settings: BT-549, 48 h
T47D = assay: Cytotoxicity against human T47D cells after 48 hrs by sulforhodamine B assay; format: functional
MDA-MB-435 = assay: Cytotoxicity against human MDA-MB-435 breast cancer cells after 48 hrs by sulforhodamine B assay; format: functional; settings: MDA-MB-435, 48 h
NCI-H460 [21] = assay: Growth inhibition of human NCI-H460 cells after 48 hrs by MTT assay; format: functional
In short: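 NCI-H460 viability measured by MTT (mitochondrial enzymatic activity) after 48 h exposure at 1 nM to 10 μM. GI50 derived from dose-response curves, with N = 9 and two-way ANOVA. Values are the mean of three independent experiments with duplicate determinations.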

For `C[C@@H]1O[C@@H](O[C@H]2CC[C@@]3(C)[C@H](CC[C@@H]4[C@@H]3CC[C@]3(C)[C@@H](C5=CC(=O)OC5)CC[C@]43O)C2)CC[C@H]1O` [RAMNODIGIN], the Activity (NCI-H460 [1]) was 42.463%, the Activity (NCI-H460 [2]) was 18.12% and the Activity (NCI-H460 [3]) was 22.09%. For the same molecule, the Activity (NCI-H460 [4]) was 52.04%, the Activity (NCI-H460 [5]) was 77.04% and the Activity (NCI-H460 [6]) was 98.61%. The Activity (NCI-H460 [7]) was 100%, the Activity (NCI-H460 [8]) was 100% and the Activity (NCI-H460 [9]) was 100%. For the same molecule, the Activity (NCI-H460 [10]) was 100%, the Activity (NCI-H460 [11]) was “Dose-dependent effect” and the pIC50 (NCI-H460 [11]; NCI-H460, 12 h) was 7.29. For the same molecule, the “Ratio IC50” value (NCI-H460 [12]) was 4, the viability at 0.001 µM (NCI-H460 [13]) was 77% and the viability at 0.01 µM (NCI-H460 [14]) was 13.9%. It also gave a viability at 0.025 µM (NCI-H460 [15]) of 7.14%, a viability at 0.05 µM (NCI-H460 [16]) of 6.18% and a viability at 0.1 µM (NCI-H460 [17]) of 5%. The viability at 0.5 µM (NCI-H460 [18]) was 3.69%, the viability at 1 µM (NCI-H460 [19]) was 3.25% and the GI50 (NCI-H460 [20]) was 1.93 nM. It also gave a GI50 (CCRF-CEM) of 8.49 nM, a GI50 (HL-60(TB)) of 2.96 nM and a GI50 (K562) of 19.5 nM. For the same molecule, the GI50 (HCC 2998) was 16.5 nM, the GI50 (HCT-116) was “inactive” and the GI50 (SF-539) was 7.8 nM. The GI50 (U-251) was 12.7 nM, the GI50 (SK-MEL-2) was “inactive” and the GI50 (IGROV-1) was 5.23 nM. For the same molecule, the GI50 (OVCAR-5) was 17.4 nM, the GI50 (OVCAR-8) was 2.5 nM and the GI50 (NCI/ADR-RES) was 4.12 nM. For the same molecule, the GI50 (CAKI-1) was 3.32 nM, the GI50 (RXF 393) was 1.22 nM and the GI50 (BT-549) was 2.41 nM. The GI50 (T47D) was 20.6 nM, the GI50 (MDA-MB-435) was 21 nM and the GI50 (NCI-H460 [21]) was “Dose-dependent effect”. It also gave a GI50 (NCI-H460 [21]; NCI-H460, 48 h) of 2 nM.
